Test results: ChEMBL document CHEMBL4334468, “Exploring Mitochondria-Mediated Intrinsic Apoptosis by New Phytochemical Entities: An Explicit Observation of Cytochrome c Dynamics on Lung and Melanoma Cancer Cells” (J Med Chem, 2019)
Calls of active or inactive are those of the source. No cut-off for these calls is given here.

How the values were obtained:
[1] = test system: A-375; assay: Induction of apoptosis in human A375 cells assessed as increase in caspase-9 levels at 1 uM incubated for 12 hrs by spectrofluorometry; assay type: functional, cell-based
[2] = test system: A-375; assay: Inhibition of colony formation in human A375 cells at 1 nM by crystal violet staining based assay; assay type: functional, cell-based
[3] = test system: A549; assay: Induction of cell cycle arrest in human A549 cells assessed as accumulation at S phase at 10 nM by propodium iodide staining based flow cytometric analysis (reference value: 25%); assay type: functional
Outline: (§1)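 DNA was stained with propidium iodide and analysed by flow cytometry. Histograms give the fraction of cells in G0/G1, S and G2/M phases.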

[4] = test system: A549; assay: Induction of DNA damage in human A549 cells after 4 hrs by Raman spectral imaging analysis; assay type: functional, cell-based
[5] = test system: A-375; assay: Antimetastatic activity in human A375 assessed as inhibition of cell migration rate at 1 nM incubated up to 24 hrs by scratch wound healing assay; assay type: functional, cell-based
Outline: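 Scratch wound healing assay. The cell-free zone was followed over time up to 24 h, with untreated control wells as reference. Closure was quantified as migration rate.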

[6] = test system: A549; assay: Induction of apoptosis in human A549 cells assessed as necrosis cells level at 1 uM incubated for 24 hrs by FITC-Annexin V staining based assay (reference value: 0.3%); assay type: functional
[7] = test system: A549; assay: Induction of apoptosis related protein expression in human A549 cells assessed as increase in Bim expression at 20 uM incubated for 12 hrs by apoptosis antibody array; assay type: functional, cell-based
[8] = test system: A549; assay: Cytotoxicity in human A549 cells assessed as reduction in cell viability incubated for 24 hrs by MTT assay; assay type: functional, cell-based; details: Homo sapiens, A549, 24 h; read-out: IC50
Outline: (§2)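 MTT viability assay on A375 melanoma, A549 lung adenocarcinoma and WI-38 normal lung fibroblast cells after 24 and 48 h treatment. IC50 values are in µM, expressed as mean ± SD.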

[9] = Antioxidant activity assessed as DPPH radical scavenging activity at 1 to 1000 ug/ml incubated for 30 mins by spectrophotometry; assay type: functional
[10] = test system: A549; assay: Antimetastatic activity in human A549 cells assessed as reduction in cell migration at 10 nM by crystal violet staining based transwell chamber assay; assay type: functional
Outline: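 Transwell chamber migration assay. Cells migrating to the lower side were imaged and quantified against untreated control.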

[11] = test system: A-375; assay: Induction of cell cycle arrest in human A375 cells assessed as accumulation at G0/G1 phase at 10 nM by propodium iodide staining based flow cytometric analysis; assay type: functional; outline: as §1
[12] = test system: A549; assay: Cytotoxicity in human A549 cells assessed as reduction in cell viability at 0.001 to 100 uM incubated for 24 to 48 hrs by LDH assay; assay type: functional, cell-based
Outline: (§3)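 LDH released into the culture medium after plasma membrane damage was quantified and expressed as percentage cytotoxicity.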

[13] = test system: A-375; assay: Induction of apoptosis in human A375 cells assessed as increase in caspase-3 levels at 1 uM incubated for 12 hrs by spectrofluorometry; assay type: functional, cell-based
[14] = test system: A549; assay: Inhibition of colony formation in human A549 cells at 1 nM by crystal violet staining based assay; assay type: functional, cell-based
[15] = test system: A-375; assay: Induction of DNA fragmentation in human A375 cells after 3 hrs by chemometec-DNA fragmentation assay relative to control; assay type: functional, cell-based
[16] = Antioxidant activity at 1 to 1000 ug/ml incubated for 90 mins by FRAP assay; assay type: functional
[17] = test system: A549; assay: Induction of apoptosis in human A549 cells assessed as increase in caspase-3 levels at 1 uM incubated for 12 hrs by spectrofluorometry; assay type: functional, cell-based
[18] = test system: A549; assay: Induction of apoptosis related protein expression in human A549 cells assessed as increase in CD40 expression at 20 uM incubated for 12 hrs by apoptosis antibody array; assay type: functional, cell-based
[19] = test system: A549; assay: Induction of intracellular ROS generation in human A549 cells by DCFDA dye based fluorescence assay relative to control; assay type: functional, cell-based
Outline: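 Intracellular ROS in A549 cells was measured with the DCFDA probe over 1-100 µM, with paclitaxel as positive control. Readout is fold change in fluorescence intensity relative to untreated control.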

[20] = test system: A-375; assay: Induction of morphological changes in human A375 cells assessed as change in shape of cells from spindle to spherical at 1 uM by atomic force microscopy; assay type: functional, cell-based
[21] = test system: A549; assay: Induction of apoptosis in human A549 cells assessed as induction of nuclear changes with DNA fragmentation at 1 uM by Hoechst 33342 nuclear staining based assay; assay type: functional, cell-based
Outline: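 Hoechst 33342 nuclear staining of treated A549 or A375 cells. Nuclear condensation and fragmentation were examined by fluorescence microscopy against untreated control.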

[22] = test system: A549; assay: Induction of DNA fragmentation in human A549 cells after 4 hrs by agarose gel electrophoresis; assay type: functional, cell-based
[23] = test system: A549; assay: Induction of DNA fragmentation in human A549 cells after 3 hrs by chemometec-DNA fragmentation assay relative to control; assay type: functional
[24] = test system: A549; assay: Induction of apoptosis related protein expression in human A549 cells assessed as increase in Bad expression at 20 uM incubated for 12 hrs by apoptosis antibody array; assay type: functional, cell-based
[25] = test system: A-375; assay: Induction of morphological changes in human A375 cells assessed as induction of membrane breakage, blebbing and leakage of intracellular components at 1 uM by atomic force microscopy; assay type: functional, cell-based
[26] = test system: A-375; assay: Cytotoxicity in human A375 cells assessed as reduction in cell proliferation at 0.001 to 100 uM incubated for 24 to 48 hrs by BrdU incorporation assay; assay type: functional, cell-based
Outline: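 BrdU incorporation assay read colorimetrically. Absorbance of the developed colour is proportional to the BrdU incorporated into cells, taken as a measure of proliferation.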

[27] = test system: A549; assay: Induction of apoptosis related protein expression in human A549 cells assessed as increase in CD40L expression at 20 uM incubated for 12 hrs by apoptosis antibody array; assay type: functional, cell-based
[28] = test system: A-375; assay: Suppression of cell number in human A375 cells at 20 uM by phase contrast microscopy; assay type: functional, cell-based
[29] = test system: A549; assay: Induction of apoptosis in human A549 cells assessed as cytochrome-c release after 4 to 12 hrs by spectrophotometry; assay type: functional, cell-based
[30] = test system: A549; assay: Induction of morphological changes in human A549 cells assessed as change in shape of cells from spindle to spherical at 1 uM by atomic force microscopy; assay type: functional, cell-based
[31] = test system: A549; assay: Induction of apoptosis related protein expression in human A549 cells assessed as increase in p21 expression at 20 uM incubated for 12 hrs by apoptosis antibody array; assay type: functional, cell-based
[32] = test system: A-375; assay: Induction of DNA damage in human A375 cells by SERS spectral analysis; assay type: functional, cell-based
[33] = test system: A-375; assay: Cytotoxicity in human A375 cells assessed as reduction in cell viability incubated for 48 hrs by MTT assay; assay type: functional, cell-based; details: Homo sapiens, A-375, 48 h; read-out: IC50; outline: as §2
[34] = test system: A549; assay: Induction of apoptosis related protein expression in human A549 cells assessed as increase in TNFalpha/beta expression at 20 uM incubated for 12 hrs by apoptosis antibody array; assay type: functional, cell-based
[35] = test system: A-375; assay: Cytotoxicity in human A375 cells assessed as reduction in cell viability at 0.001 to 100 uM incubated for 24 to 48 hrs by LDH assay; assay type: functional, cell-based; outline: as §3
[36] = test system: A549; assay: Induction of apoptosis in human A549 cells at 1 uM by acridine orange-ethidium bromide assay; assay type: functional, cell-based
Outline: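 Cells were treated at 1 µM and then stained with acridine orange-ethidium bromide. Apoptosis was scored by fluorescence microscopy as a colour shift from green to yellow/red.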

[37] = test system: A549; assay: Induction of apoptosis related protein expression in human A549 cells assessed as increase in p53 expression at 20 uM incubated for 12 hrs by apoptosis antibody array; assay type: functional, cell-based

## COc1cc(C2Oc3cc(-c4cc(=O)c5c(O)cc(O)cc5o4)ccc3OC2/C=C2\C(=O)ON=C2c2ccc(Cl)cc2)ccc1O (configuration not stated)
[1]
  Activity: Active
[2]
  inhibition: Active
[3]
  Activity: 40%
[4]
  Activity: Active
[5]
  Activity: Active
[6]
  Activity: 13%
[7]
  Activity: Active
[8]
  IC50: 2 µM
[9]
  Activity: inactive
[10]
  Activity: Active
[11]
  Activity: Active
[12]
  Activity: Active
[13]
  Activity: Active
[14]
  inhibition: Active
[15]
  Activity: Active
[16]
  Activity: inactive
[17]
  Activity: Active
[18]
  Activity: Active
[19]
  Activity: Dose-dependent effect
[20]
  Activity: Active
[21]
  Activity: Active
[22]
  Activity: Active
[23]
  Activity: 14.5%
[24]
  Activity: Active
[25]
  Activity: Active
[26]
  Activity: Active
[27]
  Activity: Active
[28]
  Activity: Active
[29]
  Activity: Active
[30]
  Activity: Active
[31]
  Activity: Active
[32]
  Activity: Active
[33]
  IC50: 0.94 µM
[34]
  Activity: Active
[35]
  Activity: Active
[36]
  Activity: Active
[37]
  Activity: Active
